Data taken from ChEMBL document CHEMBL1124186, “Synthesis and evaluation of tylosin-related macrolides modified at the aldehyde function: a new series of orally effective antibiotics” (1988).
In brackets after ≈: the same amount, converted by molar mass.

Experiments:
Streptococcus [1] = assay: In vitro antimicrobial activity against aerobic bacteria Streptococcus G Kruder; assay type: functional; conditions: Streptococcus; read-out: MIC
Mus musculus [2] = assay: Peripheral plasma levels in mice after oral administration of 50 mg/kg dose for 4 hr; assay type: functional, organism-based; design: dose 50 mg/kg
In short: (§1)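 Mice were given the compound orally and sampled for peripheral plasma at each time point. Plasma was assayed microbiologically against Micrococcus luteus seeded in Antibiotic Medium 1. Inhibition zone sizes were read, and concentrations were calculated from each compound's own standard curve. Each value is the mean of five mice per time point.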

Collinsella aerofaciens = assay: In vitro antimicrobial activity against anaerobic bacteria eubacterium aerofaciens 1235; assay type: functional
[3] = In vitro antimicrobial activity against anaerobic bacteria peptostreptococcus intermedius 1264; assay type: functional
Enterococcus faecium = assay: In vitro antimicrobial activity against Streptococcus faecium X66; assay type: functional, streptococcus fae-cium
Streptococcus pneumoniae [4] = assay: In vivo effective dose against experimental infections in mice Strep. pneumoniae park when administered sc; assay type: functional
Staphylococcus aureus [5] = assay: In vivo effective dose against experimental infections in mice Staphylococcus aureus X1 when administered orally; assay type: functional; conditions: po
Streptococcus pneumoniae [6] = assay: In vivo effective dose against experimental infections in mice Strep. pneumoniae park when administered orally; assay type: functional; conditions: po
[7] = tested on: Peptoniphilus asaccharolyticus; assay: In vitro antimicrobial activity against anaerobic bacteria peptococcus asaccharolyticus 1302; assay type: functional
Streptococcus [8] = assay: In vitro antimicrobial activity against aerobic bacteria Streptococcus D 9960; assay type: functional
Mus musculus [9] = assay: Peripheral plasma levels in mice after oral administration of 50 mg/kg dose for 1 hr; assay type: functional, organism-based; design: dose 50 mg/kg; in short: as §1
Rattus norvegicus [10] = assay: Peripheral plasma levels in rats after oral administration of 100 mg/kg dose for 0.25 hr; assay type: functional, organism-based; design: dose 100 mg/kg
In short: (§2)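 Rats received 100 mg/kg orally and were sampled for peripheral plasma. Concentrations were measured by Micrococcus luteus agar-diffusion microbiological assay in Antibiotic Medium 1, with zone sizes converted using the standard curve for the appropriate compound. Each value is the average of three rats per time point.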

Mus musculus [11] = assay: Peripheral plasma levels in mice after oral administration of 100 mg/kg dose for 4 hr; assay type: functional, organism-based; design: dose 100 mg/kg; in short: as §1
[12] = tested on: Fusobacterium necrophorum; assay: In vitro antimicrobial activity against anaerobic bacteria usobacterium necrophorum 6054A; assay type: functional
Mus musculus [13] = assay: Peripheral plasma levels in mice after oral administration of 50 mg/kg dose for 2 hr; assay type: functional, organism-based; design: dose 50 mg/kg; in short: as §1
[14] = tested on: Prevotella melaninogenica; assay: In vitro antimicrobial activity against anaerobic bacteria bacteroides melaninogenicus 1856,; assay type: functional
Anaerococcus prevotii = assay: In vitro antimicrobial activity against anaerobic bacteria peptococcus prevoti 1281; assay type: functional
Staphylococcus aureus [15] = assay: In vitro antimicrobial activity against aerobic bacteria Staphylococcus aureus V140,; assay type: functional
Streptococcus pyogenes [16] = assay: In vivo effective dose against experimental infections in rodent caused by Streptococcus pyogenes C203 when administered sc; assay type: functional
[17] = tested on: Peptostreptococcus anaerobius; assay: In vitro antimicrobial activity against anaerobic bacteria eubacterium peptostreptococcus anaerobius 1428,; assay type: functional
Mus musculus [18] = assay: Peripheral plasma levels in mice after oral administration of 100 mg/kg dose for 0.5 hr; assay type: functional, organism-based; design: dose 100 mg/kg; in short: as §1
Streptococcus [19] = assay: In vitro antimicrobial activity against aerobic bacteria Streptococcus D 8043; assay type: functional
Staphylococcus aureus [20] = assay: In vitro antimicrobial activity against aerobic bacteria Staphylococcus aureus X400; assay type: functional
Streptococcus [21] = assay: In vitro antimicrobial activity against aerobic bacteria Streptococcus B 8; assay type: functional
Mus musculus [22] = assay: Peripheral plasma levels in mice after oral administration of 100 mg/kg dose for 1 hr; assay type: functional, organism-based; design: dose 100 mg/kg; in short: as §1
Staphylococcus aureus [23] = assay: In vitro antimicrobial activity against Staphylococcus aureus X1; assay type: functional
Staphylococcus aureus [24] = assay: In vitro antimicrobial activity against aerobic bacteria Staphylococcus aureus 513E; assay type: functional
Streptococcus [25] = assay: In vitro antimicrobial activity against aerobic bacteria Streptococcus B 14; assay type: functional
[26] = tested on: Prevotella melaninogenica; assay: In vitro antimicrobial activity against anaerobic bacteria bacteroides melaninogenicus 2736; assay type: functional
Rattus norvegicus [27] = assay: Peripheral plasma levels in rats after oral administration of 100 mg/kg dose for 0.5 hr; assay type: functional, organism-based; design: dose 100 mg/kg; in short: as §2
Haemophilus influenzae [28] = assay: In vitro antimicrobial activity against aerobic bacteria Haemophilus influenzae 76; assay type: functional
Streptococcus sanguinis = assay: In vitro antimicrobial activity against aerobic bacteria Streptococcus sanguis MX132; assay type: functional
Phocaeicola vulgatus = assay: In vitro antimicrobial activity against anaerobic bacteria bacteroides vulgatus 1211; assay type: functional
[29] = tested on: Bacteroides thetaiotaomicron; assay: In vitro antimicrobial activity against anaerobic bacteria bacteroides thetaiotaomicron 1438; assay type: functional
Staphylococcus aureus [30] = assay: In vivo effective dose against experimental infections in mice Staphylococcus aureus X1 when administered sc; assay type: functional
Streptococcus pneumoniae [31] = assay: In vitro antimicrobial activity against Streptococcus pneumoniae; assay type: functional
Mus musculus [32] = assay: Peripheral plasma levels in mice after oral administration of 50 mg/kg dose for 0.25 hr; assay type: functional, organism-based; design: dose 50 mg/kg; in short: as §1
Mus musculus [33] = assay: Peripheral plasma levels in mice after oral administration of 50 mg/kg dose for 0.5 hr; assay type: functional, organism-based; design: dose 50 mg/kg; in short: as §1
Haemophilus influenzae [34] = assay: In vitro antimicrobial activity against Haemophilus influenzae.; assay type: functional
Rattus norvegicus [35] = assay: Peripheral plasma levels in rats after oral administration of 100 mg/kg dose for 2 hr; assay type: functional, organism-based; design: dose 100 mg/kg; in short: as §2
Mus musculus [36] = assay: Peripheral plasma levels in mice after oral administration of 100 mg/kg dose for 0.25 hr; assay type: functional, organism-based; design: dose 100 mg/kg; in short: as §1
Chlamydia trachomatis = assay: In vitro antimicrobial activity against chlamydia trachomatis.; assay type: functional
Streptococcus [37] = assay: In vitro antimicrobial activity against aerobic bacteria Streptococcus B 5; assay type: functional
Clostridium perfringens = assay: In vitro antimicrobial activity against anaerobic bacteria clostridium perfringens 81,; assay type: functional
Eikenella corrodens = assay: In vitro antimicrobial activity against anaerobic bacteria bacteroides corrodens 1874; assay type: functional
[38] = tested on: Staphylococcus epidermidis; assay: In vitro antimicrobial activity against aerobic bacteria Streptococcus epi 222; assay type: functional
Streptococcus pyogenes [39] = assay: In vitro antimicrobial activity against Streptococcus pyogenes C203; assay type: functional
Streptococcus pyogenes [40] = assay: In vivo effective dose against experimental infections in rodent caused by Streptococcus pyogenes C203 when administered orally; assay type: functional; conditions: po
Rattus norvegicus [41] = assay: Peripheral plasma levels in rats after oral administration of 100 mg/kg dose for 4 hr; assay type: functional, organism-based; design: dose 100 mg/kg; in short: as §2
Fusobacterium = assay: In vitro antimicrobial activity against anaerobic bacteria fusobacterium symbiosum 1470; assay type: functional
Streptococcus viridans = assay: In vitro antimicrobial activity against aerobic bacteria Streptococcus viridans 9943; assay type: functional
Staphylococcus aureus [42] = assay: In vitro antimicrobial activity against aerobic bacteria Staphylococcus aureus V135; assay type: functional
Cutibacterium acnes = assay: In vitro antimicrobial activity against anaerobic bacteria propionibacterium acnes 79; assay type: functional
Bacteroides fragilis [43] = assay: In vitro antimicrobial activity against anaerobic bacteria bacteroides fragilis 1877; assay type: functional
[44] = tested on: Staphylococcus epidermidis; assay: In vitro antimicrobial activity against Staphylococcus epidermidis EPI1; assay type: functional
Bacteroides fragilis [45] = assay: In vitro antimicrobial activity against anaerobic bacteria bacteroides fragilis 1936B,; assay type: functional
Mus musculus [46] = assay: Peripheral plasma levels in mice after oral administration of 100 mg/kg dose for 2 hr; assay type: functional, organism-based; design: dose 100 mg/kg; in short: as §1
Staphylococcus aureus [47] = assay: In vitro antimicrobial activity against aerobic bacteria Staphylococcus aureus V41; assay type: functional
Rattus norvegicus [48] = assay: Peripheral plasma levels in rats after oral administration of 100 mg/kg dose for 1 hr; assay type: functional, organism-based; design: dose 100 mg/kg; in short: as §2
Haemophilus influenzae [49] = assay: In vitro antimicrobial activity against aerobic bacteria Haemophilus influenzae MX366,; assay type: functional
Bacteroides fragilis [50] = assay: In vitro antimicrobial activity against anaerobic bacteria bacteroides fragilis 111; assay type: functional
[51] = tested on: Staphylococcus epidermidis; assay: In vitro antimicrobial activity against aerobic bacteria Streptococcus epi 270; assay type: functional
Clostridioides difficile = assay: In vitro antimicrobial activity against anaerobic bacteria Clostridium difficile 2994; assay type: functional
Clostridium septicum = assay: In vitro antimicrobial activity against anaerobic bacteria clostridium septicum 1128; assay type: functional
Streptococcus [52] = assay: In vitro antimicrobial activity against aerobic bacteria Streptococcus D 2041; assay type: functional
Streptococcus [53] = assay: In vitro antimicrobial activity against aerobic bacteria Streptococcus C 24; assay type: functional
Streptococcus pneumoniae [54] = assay: In vitro antimicrobial activity against aerobic bacteria Streptococcus pneumoniae B1-438; assay type: functional, streptococcus pneum

Compound: CC[C@H]1C[C@@H](C)C(=O)/C=C/C(C)=C/[C@H](CO[C@@H]2O[C@H](C)[C@@H](O)[C@@H](OC)[C@H]2OC)[C@@H](CC)OC(=O)C[C@@H](O)[C@H](C)[C@H]1O[C@@H]1O[C@H](C)[C@@H](O)[C@H](N(C)C)[C@H]1O
- MIC (Streptococcus [1]): 64 µg/mL (≈ 84.4 µM)
- Concentration (Mus musculus [2]): 0.9 µg/mL
- MIC (Collinsella aerofaciens): 2 µg/mL (≈ 2.64 µM)
- MIC [3]: 4 µg/mL (≈ 5.28 µM)
- MIC (Enterococcus faecium): 16 µg/mL (≈ 21.1 µM)
- ED50 (Streptococcus pneumoniae [4]): > 20 mg/kg
- ED50 (Staphylococcus aureus [5]): 10 mg/kg
- ED50 (Streptococcus pneumoniae [6]): > 50 mg/kg
- MIC [7]: 2 µg/mL (≈ 2.64 µM)
- MIC (Streptococcus [8]): 16 µg/mL (≈ 21.1 µM)
- Concentration (Mus musculus [9]): 2 µg/mL
- Concentration (Rattus norvegicus [10]): 4.6 µg/mL
- Concentration (Mus musculus [11]): 0.8 µg/mL
- MIC [12]: 8 µg/mL (≈ 10.6 µM)
- Concentration (Mus musculus [13]): 2.2 µg/mL
- MIC [14]: 1 µg/mL (≈ 1.32 µM)
- MIC (Anaerococcus prevotii): 2 µg/mL (≈ 2.64 µM)
- MIC (Staphylococcus aureus [15]): 0.5 µg/mL (≈ 0.66 µM)
- ED50 (Streptococcus pyogenes [16]): 4.3 mg/kg
- MIC [17]: < 0.5 µg/mL
- Concentration (Mus musculus [18]): 4.5 µg/mL
- MIC (Streptococcus [19]): 8 µg/mL (≈ 10.6 µM)
- MIC (Staphylococcus aureus [20]): 0.5 µg/mL (≈ 0.66 µM)
- MIC (Streptococcus [21]): 8 µg/mL (≈ 10.6 µM)
- Concentration (Mus musculus [22]): 3.4 µg/mL
- MIC (Staphylococcus aureus [23]): 0.25 µg/mL (≈ 0.33 µM)
- MIC (Staphylococcus aureus [24]): 0.25 µg/mL (≈ 0.33 µM)
- MIC (Streptococcus [25]): 16 µg/mL (≈ 21.1 µM)
- MIC [26]: 4 µg/mL (≈ 5.28 µM)
- Concentration (Rattus norvegicus [27]): 7.4 µg/mL
- MIC (Haemophilus influenzae [28]): 16 µg/mL (≈ 21.1 µM)
- MIC (Streptococcus sanguinis): 2 µg/mL (≈ 2.64 µM)
- MIC (Phocaeicola vulgatus): 2 µg/mL (≈ 2.64 µM)
- MIC [29]: 4 µg/mL (≈ 5.28 µM)
- ED50 (Staphylococcus aureus [30]): 2.2 mg/kg
- MIC (Streptococcus pneumoniae [31]): 2 µg/mL (≈ 2.64 µM)
- Concentration (Mus musculus [32]): 0.9 µg/mL
- Concentration (Mus musculus [33]): 0.5 µg/mL
- MIC (Haemophilus influenzae [34]): 16 µg/mL (≈ 21.1 µM)
- Concentration (Rattus norvegicus [35]): 8.7 µg/mL
- Concentration (Mus musculus [36]): 2.6 µg/mL
- MIC (Chlamydia trachomatis): 0.5 µg/mL (≈ 0.66 µM)
- MIC (Streptococcus [37]): 8 µg/mL (≈ 10.6 µM)
- MIC (Clostridium perfringens): 2 µg/mL (≈ 2.64 µM)
- MIC (Eikenella corrodens): 4 µg/mL (≈ 5.28 µM)
- MIC [38]: 0.12 µg/mL (≈ 0.158 µM)
- MIC (Streptococcus pyogenes [39]): 0.5 µg/mL (≈ 0.66 µM)
- ED50 (Streptococcus pyogenes [40]): 7 mg/kg
- Concentration (Rattus norvegicus [41]): 5.1 µg/mL
- MIC (Fusobacterium): 2 µg/mL (≈ 2.64 µM)
- MIC (Streptococcus viridans): > 128 µg/mL
- MIC (Staphylococcus aureus [42]): 0.25 µg/mL (≈ 0.33 µM)
- MIC (Cutibacterium acnes): 8 µg/mL (≈ 10.6 µM)
- MIC (Bacteroides fragilis [43]): 4 µg/mL (≈ 5.28 µM)
- MIC [44]: 0.25 µg/mL (≈ 0.33 µM)
- MIC (Bacteroides fragilis [45]): 4 µg/mL (≈ 5.28 µM)
- Concentration (Mus musculus [46]): 2.3 µg/mL
- MIC (Staphylococcus aureus [47]): 0.25 µg/mL (≈ 0.33 µM)
- Concentration (Rattus norvegicus [48]): 7.2 µg/mL
- MIC (Haemophilus influenzae [49]): 16 µg/mL (≈ 21.1 µM)
- MIC (Bacteroides fragilis [50]): 4 µg/mL (≈ 5.28 µM)
- MIC [51]: > 128 µg/mL
- MIC (Clostridioides difficile): < 0.5 µg/mL
- MIC (Clostridium septicum): < 0.5 µg/mL
- MIC (Streptococcus [52]): 8 µg/mL (≈ 10.6 µM)
- MIC (Streptococcus [53]): 0.5 µg/mL (≈ 0.66 µM)
- MIC (Streptococcus pneumoniae [54]): > 128 µg/mL
